HUVEC inhibit: inhibitors of human endothelial cell proliferation. HUVEC proliferation, CellTiter-Glo luminescence, 72 h; stronger effect = lower value. viability, % at 10 µM (by protocol). 1.1% of 86,000 active;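 active = viability at or below 30%; inactive = viability above 30%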
Lung fibro prol: blocks proliferation of human lung fibroblasts. viability, % at 10 µM. 1.1% of 85,000 active. LL 47 human lung fibroblast viability, ATP luminescence; stronger effect = lower value. AID 719;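 active = viability at or below 50% in the single dose screen; inactive = viability above 50%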;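 note: compound exposure lasted 72 h before the ATP readout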
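Material: human lung fibroblast line LL 47, low passage; Evaluation: viability percentage against median untreated-cell control; Buffer or medium: 15% FBS in IMEM; Incubation: 72 h compound exposure at 37 °C after overnight plating; Dosing: 0.1% DMSO in all compound wells; Measured by: CellTiter-Glo luminescence.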
PTEN del growth: growth suppressors of cells with PTEN tumor suppressor deletion | HCT116 PTEN-null viability, CellTiter-Glo, 60 h; stronger effect = lower value | viability, % at 10 µM | 1.2% of 140,000 active | AID 827;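 active = viability at or below a set limit, 4 SD under the median of all tested compounds, cut at about 3.7% in these data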;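 note: PTEN knockout HCT116 line with beta catenin targeted HCT116 as companion control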
H69AR inhibit: blocks growth of human H69AR lung tumor cells. 6% of 85,000 active. H69AR lung tumor viability, ATP luminescence, 72 h; stronger effect = lower value. viability, % at 10 µM;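 active = viability at or below 40%; inactive = viability above 40%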;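 note: multidrug resistant small cell line overexpressing MRP-1 efflux transporter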
bCat KO growth: beta-catenin-lacking colon tumor cell growth suppression. HCT116 beta-catenin knockout viability, CellTiter-Glo, 60 h; stronger effect = lower value. viability, % at 10 µM. 1.5% of 140,000 active;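 active = viability at or under a set limit, the compound median less 4 SD, cut at about 6% in these data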
A number is an active result; n = inactive; x = not tested or not shown. This excerpt belongs to a sample that is enriched for hits.

SMILES	HUVEC inhibit	Lung fibro prol	PTEN del growth	H69AR inhibit	bCat KO growth
CSc1cc(/C=N/O)c(SC)s1	x	x	n	x	n
Cc1ccc(S(=O)(=O)NC2CCCc3ccccc32)cc1C (stereo not drawn)	n	n	n	n	n
COc1ccc(N2CCN(C(=O)c3ccc(CS(=O)(=O)c4ccc(OC)cc4)o3)CC2)cc1	n	n	n	n	n
Cc1ccc(S(=O)(=O)CCSc2cccc(C(=O)Nc3ccccc3C(=O)O)c2)cc1	x	x	n	x	n
Cc1c(C(=O)N2CCc3ccccc3C2)sc2nc(-c3ccccc3)cn12	n	n	n	n	n
Cc1cccc(NC(=S)Nc2ccc(N3CCOCC3)cc2)c1C	x	x	n	x	n
COc1ccc2c(c1OC)C(=O)O[C@@H]2[C@H]1c2c(cc3c(c2OC)OCO3)CCN1C	n	n	n	30	n
CCn1c(C)nc2cc(-c3nc4n(n3)Cc3ccccc3-4)ccc21	26	24	n	16	n
CCOC(=O)c1cnc(SCC(=O)Nc2cc(C(F)(F)F)ccc2N2CCOCC2)nc1N	n	n	n	36	n
Cc1ccc2cc(CN(Cc3ccccc3)Cc3nnnn3C3CCCC3)c(=O)[nH]c2c1	n	n	n	5.0	n
Cc1cc(C)cc(-n2nnnc2SCC(=O)Nc2nc(-c3ccc(F)cc3)cs2)c1	x	x	n	x	n
O=C(OCC#CCSc1nnc(-c2ccc([N+](=O)[O-])cc2)o1)c1cccs1	n	n	n	36.6	n
CCOc1ccccc1NC(=O)c1cc(Cl)ccc1NC(=O)c1ccco1	n	n	n	29	n
CCc1c(C)nc2cc(-c3ccc(OC)c(OC)c3)nn2c1NCC1CC1	x	x	n	x	n
O=[N+]([O-])c1ccc(-c2cnc(SCc3ccccc3Cl)[nH]2)cc1	x	x	n	x	n
CCOc1ccc(CSC(=N)N)cc1	x	x	n	x	n
CC(C)Cc1nc2oc3c(NCC4CCCO4)ncnc3c2c2c1CCC2 (stereo not drawn)	n	n	n	33	n
Cn1c(=O)c(C(=O)Nc2cnccn2)c(O)c2ccccc21	n	n	x	0.6	x
CCCCNC(=O)CSc1nc2ccc(N3CCOCC3)cc2c(=O)n1CCc1ccccc1	26.1	n	n	8.9	n
COc1ccc(CCN(C(=S)Nc2ccccc2)C2CC(=O)N(c3ccccc3)C2=O)cc1 (stereo not drawn)	x	x	n	x	n
N#Cc1cnn(-c2ncnc3sc4c(c23)CCCC4)c1N	x	x	n	x	n
CCOC(=O)N1CCC(Nc2nc3ccccc3n3nnnc23)CC1	n	n	n	n	n
Cc1nnc(SCC(=O)NC(C)(C)C)n1C1CCCCC1	x	x	n	x	n
Cc1nn(-c2ccc(F)cc2)c(Cl)c1/C=C1\C(=O)Nc2ccccc21	x	x	n	x	n
Cc1ccc2c(c1)-c1nc3ccccc3cc1C2=NC1CCCCC1	x	x	2.8	x	n
SMILES	HUVEC inhibit	Lung fibro prol	PTEN del growth	H69AR inhibit	bCat KO growth
c1ccc(-c2cn3c4c(sc3n2)CCCC4)cc1	n	n	n	21.4	n
N#CC1=C(SCC(=O)NC2CC2)NC(=O)C(C#N)C12CCCCC2 (stereo not drawn)	n	n	n	n	n
O=C(CSc1ccccc1)Nc1ccc(N2CCOCC2)cc1	n	n	n	6.8	n
CN(C)CC(C(=O)c1ccccc1)c1ccccc1 (stereo not drawn)	n	17.3	1.0	0.1	1.4
CCN(CC)C(=O)c1sc(NC(=O)c2ccc3c(c2)OCO3)c(C#N)c1C	n	n	n	n	n
Cc1ccc(-n2c(C)cc(C(=O)CSc3n[nH]c(N)n3)c2C)cc1	n	n	n	32	n
CCC(=O)N1c2ccc(S(=O)(=O)CCC(=O)NCc3cccs3)cc2CC1C (stereo not drawn)	n	n	n	30	n
Cc1noc(C)c1CSc1nc2ccccc2c(=O)n1-c1ccc(Cl)cc1	n	n	n	14	n
c1cncc(CNc2ccc3c(c2)OCO3)c1	n	n	n	n	n
COC(=O)C1=C(C)N(Cc2ccco2)C(=O)N[C@H]1c1ccc(Br)cc1	x	x	n	x	n
CCc1c(C)nc2ncnn2c1N1CCC(C(=O)Nc2ccccc2)CC1	n	n	n	n	n
CCOc1ccc(-c2nc(N)ncc2-c2ccccc2)c(O)c1	n	n	n	28	n
Cn1cc(C(=O)c2ccc(Cl)cc2Cl)cc1C(=O)N/N=C(\N)COc1ccc(Cl)cc1Cl	n	n	n	18.2	n
Cc1ccc(C2CC(c3cccs3)=NN2C(=O)CSC2=NN3CCCC(=O)N=C3S2)cc1 (stereo not drawn)	n	n	n	11.2	n
